In data set [1] the target is T1, Protein deacetylase HDAC6 (Homo sapiens) (UniProt Q9UBN7).
T1 sequence (whole entry): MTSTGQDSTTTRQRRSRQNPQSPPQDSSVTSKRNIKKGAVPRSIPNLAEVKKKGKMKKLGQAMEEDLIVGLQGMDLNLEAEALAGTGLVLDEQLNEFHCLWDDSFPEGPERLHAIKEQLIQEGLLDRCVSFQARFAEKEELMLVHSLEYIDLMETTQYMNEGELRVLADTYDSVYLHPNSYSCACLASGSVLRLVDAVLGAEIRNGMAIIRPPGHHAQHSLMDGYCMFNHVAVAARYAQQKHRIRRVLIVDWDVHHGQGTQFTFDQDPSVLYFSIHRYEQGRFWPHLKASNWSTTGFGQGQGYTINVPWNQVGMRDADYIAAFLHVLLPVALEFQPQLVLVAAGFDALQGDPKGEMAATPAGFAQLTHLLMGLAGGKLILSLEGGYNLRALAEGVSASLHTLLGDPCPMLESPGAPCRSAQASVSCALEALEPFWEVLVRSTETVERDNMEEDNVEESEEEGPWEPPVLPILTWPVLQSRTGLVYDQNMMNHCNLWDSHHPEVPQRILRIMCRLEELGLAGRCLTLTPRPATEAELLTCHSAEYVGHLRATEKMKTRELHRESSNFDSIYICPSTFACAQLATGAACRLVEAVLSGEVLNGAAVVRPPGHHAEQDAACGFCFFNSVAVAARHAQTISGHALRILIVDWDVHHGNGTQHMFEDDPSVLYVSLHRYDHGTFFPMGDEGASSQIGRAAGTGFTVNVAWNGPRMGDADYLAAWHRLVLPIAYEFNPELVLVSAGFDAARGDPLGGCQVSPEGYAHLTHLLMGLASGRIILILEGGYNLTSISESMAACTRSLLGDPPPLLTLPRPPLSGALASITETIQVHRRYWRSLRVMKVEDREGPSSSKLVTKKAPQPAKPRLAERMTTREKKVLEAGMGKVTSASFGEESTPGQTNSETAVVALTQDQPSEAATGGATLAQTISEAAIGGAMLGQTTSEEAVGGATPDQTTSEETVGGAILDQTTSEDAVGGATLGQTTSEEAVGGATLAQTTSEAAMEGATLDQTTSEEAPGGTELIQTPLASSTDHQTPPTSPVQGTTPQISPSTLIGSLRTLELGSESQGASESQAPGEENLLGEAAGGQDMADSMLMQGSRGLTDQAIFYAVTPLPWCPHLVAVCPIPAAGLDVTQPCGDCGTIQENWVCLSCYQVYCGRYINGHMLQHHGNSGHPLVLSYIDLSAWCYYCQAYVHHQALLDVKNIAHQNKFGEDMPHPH
Put plainly: Inhibition of HDAC6 in human HeLa cells using acetyl tubulin as substrate assessed as Ac-Lys accumulation in nuclear histones at 20 uM after 24 hrs by immunofluorescence assay relative to control.

The target in data set [2] is T2, Protein deacetylase HDAC6 (Homo sapiens, UniProt Q9UBN7).
T2 sequence (Q9UBN7 whole entry): T1 sequence (whole entry)
The data set is described as follows: Inhibition of HDAC6 in human HeLa cells using acetyl tubulin as substrate assessed as Ac-tubulin accumulation in cytosol after 6 hrs by immunofluorescence assay.

The species entered for another data set is Homo sapiens. Put plainly: Selectivity ratio of IC50 for full length C-terminal His6x-tagged recombinant human HDAC8 to IC50 for N-terminal GST-tagged recombinant HDAC6 (unknown origin).
The target of data set [3] is T2, Protein deacetylase HDAC6. Put plainly: Inhibition of N-terminal GST-tagged recombinant HDAC6 (unknown origin) assessed as deacetylation of Ac-Arg-Gly-Lys (Ac) after 1 hr by fluorescence plate reader analysis in presence of trypsin.
Data set [4] can be described thus: Kinetic solubility of the compound in potassium phosphate buffer at pH 6.8 by turbidometric analysis. The class given is physicochemical. To be noted: read-out: Kinetic_solubility.
Data set [5] is described as follows: Selectivity ratio of IC50 for HDAC1/2 in human HeLa cell nuclear extract to IC50 for N-terminal GST-tagged recombinant HDAC6 (unknown origin). It is filed as cell-based. An outline of the steps:
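HDAC6 leg: 1 nM GST-HDAC6 with 8 μM Ac-Arg-Gly-Lys(Ac)-AMC. Nuclear-extract leg: 30 μg/mL HeLa nuclear extract (mainly HDAC1/2) with 20 μM of the same substrate in 50 mM Tris-Cl, 137 mM NaCl, 2.7 mM KCl, 1 mM MgCl2, pH 8.0.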

Molecules are shown by their SMILES. Values after ≈ are worked out from the molar mass of the structure shown. Some results are limits rather than exact numbers.

For the compound `Cn1cccc1C(=O)N1CCc2ccc(C(=O)NO)cc2CC1`, the inhibition in data set [1] is under 20%. For the same compound, the IC50 turned out to be 1510 nM in data set [2] and 130 nM in data set [3]. Besides, the Ratio IC50 amounted to 40 in the data set filed under Homo sapiens and 480 in data set [5]. Moreover, in data set [4], the solubility kinetic was over 200 µM.
For `Cn1cccc1C(=O)NCc1ncc(C(=O)NO)s1`, the Ratio IC50 came out at 40 in the data set listed under Homo sapiens and 123 in data set [5]. Moreover, in data set [3], the IC50 came to 52 nM. For the same compound, the solubility kinetic in data set [4] is over 200 µM.
With `Cn1cccc1C(=O)N1CCc2cc(C(=O)NO)sc2C1`, in data set [1], the inhibition is under 20%. Further, the IC50 in data set [2] came out at 5 nM; in data set [3], 28 nM. The solubility kinetic in data set [4] is over 200 µM. The Ratio IC50 in data set [5] was found to be 14.
For the compound `O=C(NO)c1ccc2c(c1)CCCN(C(=O)C1CCCCCC1)C2`, the inhibition in data set [1] is under 20%. The IC50 was found to be 2900 nM in data set [2] and 340 nM in data set [3]. Also, the figures for the Ratio IC50 (in the data set listed under Homo sapiens; in data set [5]) were 40 and over 200, respectively. Moreover, the solubility kinetic in data set [4] was over 200 µM.
Take `O=C(NO)c1cc2c(s1)CCN(C(=O)C1CCCCC1)C2`: in data set [1], the inhibition was under 20%. Also, the IC50 amounted to 162 nM in data set [2] and 36 nM in data set [3]. For the same compound, the Ratio IC50 worked out at 40 in the data set filed under Homo sapiens and 47 in data set [5]. The solubility kinetic in data set [4] is over 200 µM.
On to `CC(C)(C)C(=O)N1CCc2cc(C(=O)NO)sc2C1`, for which, in data set [1], the inhibition is under 20%. For the same compound, the IC50 worked out at 158 nM in data set [2] and 35 nM in data set [3]. Moreover, the Ratio IC50 came out at 40 in the data set listed under Homo sapiens and 71 in data set [5]. Also, in data set [4], the solubility kinetic was over 200 µM.
As for `O=C(NO)c1cc2c(s1)CN(C(=O)C1CCCCC1)CC2`, the inhibition in data set [1] was under 20%. The IC50 is 50 nM in data set [2] and 20 nM in data set [3]. Besides, in data set [4], the solubility kinetic was over 200 µM. The Ratio IC50 in data set [5] worked out at 50.
As for `Cn1cccc1C(=O)NCc1ccc(C(=O)NO)s1`, the results for the Ratio IC50 (in the data set listed under Homo sapiens; in data set [5]) were 40 and 202, respectively. Besides, the IC50 in data set [3] was 19 nM. Moreover, the solubility kinetic in data set [4] was over 200 µM.
Consider `O=C(NO)c1ccc2c(c1)CCN(C(=O)C1CCCCCC1)C2`, for which the inhibition in data set [1] is under 20%. The IC50 was determined as 340 nM in data set [2] and 54 nM in data set [3]. Also, the solubility kinetic in data set [4] was over 200 µM. The Ratio IC50 in data set [5] came out at 650.
Take `O=C(NO)c1ccc2c(c1)CCCN(C(=O)c1ccc(-c3ccccc3)cc1)C2`: the inhibition in data set [1] is under 20%. The IC50 in data set [2] was determined as 3090 nM; in data set [3] it was 120 nM. The results for the Ratio IC50 (in the data set filed under Homo sapiens; in data set [5]) were 40 and 60, respectively. Moreover, the solubility kinetic in data set [4] is over 200 µM.
As for `CC(C)(C)C(=O)N1CCc2ccc(C(=O)NO)cc2CC1`, the inhibition in data set [1] is under 20%. In addition, the IC50 in data set [2] turned out to be 580 nM; in data set [3], 120 nM. In addition, the Ratio IC50 in the data set filed under Homo sapiens was 40; in data set [5], 340. Moreover, the solubility kinetic in data set [4] is over 200 µM.
Consider `O=C(NO)c1ccc2c(c1)CCN(C(=O)c1ccc(-c3ccccc3)cc1)CC2`, for which, in data set [1], the inhibition is under 20%. Further, the IC50 in data set [2] stood at 2600 nM; in data set [3] it was 59 nM. Besides, the Ratio IC50 in the data set listed under Homo sapiens came to 40; in data set [5] it was 340. In addition, in data set [4], the solubility kinetic was over 200 µM.
On to `O=C(NO)c1ccc2c(c1)CCN(C(=O)C1CCCCCC1)CC2`, for which, in data set [1], the inhibition was under 20%. Further, the IC50 in data set [2] was 2000 nM; in data set [3], 120 nM. In addition, the Ratio IC50 in the data set filed under Homo sapiens is 40; in data set [5] it was 340. The solubility kinetic in data set [4] was over 200 µM.
Turning to `Cn1cccc1C(=O)NCc1cnc(C(=O)NO)s1`, the IC50 in data set [3] stood at 12000 nM. In addition, in data set [4], the solubility kinetic was over 200 µM. The Ratio IC50 in data set [5] was 8.
`Cn1cccc1C(=O)N1CCc2sc(C(=O)NO)cc2C1`: the inhibition in data set [1] was under 20%. Also, the IC50 worked out at 18 nM in data set [2] and 24 nM in data set [3]. The solubility kinetic in data set [4] is over 200 µM. In addition, the Ratio IC50 in data set [5] was found to be 30.
Regarding `CC(C)(C)C(=O)N1CCCc2cc(C(=O)NO)ccc2C1`, the inhibition in data set [1] is under 20%. The IC50 in data set [2] was 3680 nM; in data set [3] it was 490 nM. The Ratio IC50 in the data set filed under Homo sapiens is 40; in data set [5] it was over 200. In addition, in data set [4], the solubility kinetic is over 200 µM.
On to `O=C(NO)c1ccc(CNC(=O)C2CCCCC2)cc1`, for which the Ratio IC50 in the data set listed under Homo sapiens was 40; in data set [5], 84. Further, the IC50 in data set [3] is 76 nM. Further, in data set [4], the solubility kinetic is over 200 µM.
For `CC(C)(C)C(=O)N1CCc2sc(C(=O)NO)cc2C1`, in data set [1], the inhibition is under 20%. The figures for the IC50 in data set [2] and in data set [3] were 177 nM and 47 nM, respectively. In addition, the Ratio IC50 in the data set listed under Homo sapiens is 40; in data set [5] it was 64. The solubility kinetic in data set [4] was over 200 µM.
`O=C(NO)c1ccc2c(c1)CCN(S(=O)(=O)c1ccc(C(F)(F)F)cc1)C2`: the inhibition in data set [1] was under 20%. Moreover, the values for the IC50 in data set [2] and in data set [3] were 1300 nM and 60 nM, respectively. For the same compound, the solubility kinetic in data set [4] was 25 µM (≈ 10 µg/mL). Moreover, the Ratio IC50 in data set [5] came to 610.
`CC(C)(C)C(=O)NCc1ccc(C(=O)NO)cc1`: the Ratio IC50 in the data set listed under Homo sapiens is 40; in data set [5], 200. Moreover, the IC50 in data set [3] is 79 nM. Besides, in data set [4], the solubility kinetic was over 200 µM.
As to `O=C(NO)c1ccc2c(c1)CCN(C(=O)C1CCCCC1)C2`, in data set [1], the inhibition is under 20%. In addition, the IC50 in data set [2] turned out to be 540 nM; in data set [3] it was 50 nM. Besides, the solubility kinetic in data set [4] was over 200 µM. For the same compound, the Ratio IC50 in data set [5] amounted to 730.

A word on the inhibition: it is the percentage by which the read-out fell short of the control. In general, IC50 refers to the midpoint of a concentration-inhibition curve.

Values taken from ChEMBL document CHEMBL2429834, “Potent histone deacetylase inhibitors derived from 4-(aminomethyl)-N-hydroxybenzamide with high selectivity for the HDAC6 isoform” (J Med Chem, 2013).
